In ChEMBL document CHEMBL1129477, “Structure-activity relationships of the quinolone antibacterials against mycobacteria: effect of structural changes at N-1 and C-7” (J Med Chem, 1996) one finds MIC data, which are given here for 13 compounds.

≈ marks a conversion by molar mass, not a printed value.

What all share (format): functional
Experiment [1] has as its system Streptococcus pyogenes. Nature of the experiment: Anti-bacterial activity tested against Gram-positive SP1-1 bacterium. The essentials:
(§1)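 Standard microtitration MIC determination (µg/mL) against four representative Gram-negative and Gram-positive bacterial strains.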

Experiment [2] has as its system Staphylococcus aureus. In words: Anti-bacterial activity was tested against Gram-positive SA-13 bacterium. The essentials: as §1
Experiment [3] concerns Pseudomonas aeruginosa. In words: Anti-bacterial activity tested against Gram-negative PA-7 bacterium. The essentials: as §1
The test system of experiment [4] is Escherichia coli. Nature of the experiment: Anti-bacterial activity was tested against Gram-negative EC-1 bacterium. The essentials:
as §1

Experiment [5] has as its system Mycolicibacterium smegmatis. Nature of the experiment: Anti-bacterial activity tested against Mycobacterium smegmatis (ATCG 19420).
In experiment [6] the test system is Mycolicibacterium fortuitum. In words: Anti-bacterial activity tested against Mycobacterium fortuitum (ATCG 6841).

As usually defined, the MIC is the lowest concentration that inhibits growth of the organism. Regarding `CC1CN(c2cc3c(cc2F)c(=O)c(C(=O)O)cn3C(C)(C)C)CCN1` (stereo not drawn), the MIC in experiment [1] was above 3.1 µg/mL; in experiment [2], 0.4 µg/mL (≈ 1.11 µM); in experiment [3] it was 0.8 µg/mL (≈ 2.21 µM); in experiment [4], 0.1 µg/mL (≈ 0.277 µM); in experiment [5], 0.06 µg/mL (≈ 0.166 µM); in experiment [6] it was 0.03 µg/mL (≈ 0.083 µM).

With `CC(C)NCC1CCN(c2cc3c(cc2F)c(=O)c(C(=O)O)cn3C2CC2)C1` (stereo not drawn), the MIC was determined as 1.6 µg/mL (≈ 4.13 µM) in experiment [1]; 0.4 µg/mL (≈ 1.03 µM) in experiment [2]; 3.1 µg/mL (≈ 8 µM) in experiment [3]; 0.4 µg/mL (≈ 1.03 µM) in experiment [4]; 0.5 µg/mL (≈ 1.29 µM) in experiment [5]; 0.25 µg/mL (≈ 0.645 µM) in experiment [6].

For `CCN1CCN(c2cc3c(cc2F)c(=O)c(C(=O)O)cn3C2CCC2)CC1`, the MIC in experiment [1] was above 3.1 µg/mL; in experiment [2], 3.1 µg/mL (≈ 8.3 µM); in experiment [3], above 3.1 µg/mL; in experiment [4], 0.8 µg/mL (≈ 2.14 µM); in experiment [5], 2 µg/mL (≈ 5.36 µM); in experiment [6], 0.5 µg/mL (≈ 1.34 µM).

With `CCCCN1CCN(c2cc3c(cc2F)c(=O)c(C(=O)O)cn3-c2ccc(F)cc2F)CC1`, the MIC in experiment [1] is 3.1 µg/mL (≈ 6.75 µM); in experiment [2], 0.4 µg/mL (≈ 0.871 µM); in experiment [3], 3.1 µg/mL (≈ 6.75 µM); in experiment [4], 0.8 µg/mL (≈ 1.74 µM); in experiment [5] it was 2 µg/mL (≈ 4.35 µM); in experiment [6] it was 1 µg/mL (≈ 2.18 µM).

As to `CCN1CCN(c2cc3c(cc2F)c(=O)c(C(=O)O)cn3C(C)(C)C)CC1`, the MIC in experiment [1] was above 3.1 µg/mL; in experiment [2], 0.2 µg/mL (≈ 0.533 µM); in experiment [3], 1.6 µg/mL (≈ 4.26 µM); in experiment [4], 0.2 µg/mL (≈ 0.533 µM); in experiment [5], 0.13 µg/mL (≈ 0.346 µM); in experiment [6] it was 0.13 µg/mL (≈ 0.346 µM).

Consider `CCC1CN(c2cc3c(cc2F)c(=O)c(C(=O)O)cn3C2CC2)CCN1` (stereo not drawn), for which the MIC in experiment [1] came out at 0.8 µg/mL (≈ 2.23 µM); in experiment [2], 0.8 µg/mL (≈ 2.23 µM); in experiment [3], 0.8 µg/mL (≈ 2.23 µM); in experiment [4], 0.1 µg/mL (≈ 0.278 µM); in experiment [5], 0.25 µg/mL (≈ 0.696 µM); in experiment [6], 0.13 µg/mL (≈ 0.362 µM).

For the compound `CN1CCN(c2cc3c(cc2F)c(=O)c(C(=O)O)cn3C2CC2)CC1`, the MIC in experiment [1] was 1.6 µg/mL (≈ 4.63 µM); in experiment [2], 0.2 µg/mL (≈ 0.579 µM); in experiment [3] it was 0.4 µg/mL (≈ 1.16 µM); in experiment [4] it was 0.05 µg/mL (≈ 0.145 µM); in experiment [5], 0.25 µg/mL (≈ 0.724 µM); in experiment [6], 0.06 µg/mL (≈ 0.174 µM).

For `CC1CN(c2cc3c(cc2F)c(=O)c(C(=O)O)cn3C2CCC2)CC(C)N1` (stereo not drawn), the MIC is above 3.1 µg/mL in experiment [1]; 3.1 µg/mL (≈ 8.3 µM) in experiment [2]; 3.1 µg/mL (≈ 8.3 µM) in experiment [3]; 0.4 µg/mL (≈ 1.07 µM) in experiment [4]; 0.5 µg/mL (≈ 1.34 µM) in experiment [5]; 0.13 µg/mL (≈ 0.348 µM) in experiment [6].

Consider `CNCC1CCN(c2cc3c(cc2F)c(=O)c(C(=O)O)cn3-c2ccc(F)cc2F)C1` (stereo not drawn), for which the MIC in experiment [1] worked out at 0.1 µg/mL (≈ 0.232 µM); in experiment [2], 0.1 µg/mL (≈ 0.232 µM); in experiment [3], 0.8 µg/mL (≈ 1.85 µM); in experiment [4], 0.2 µg/mL (≈ 0.464 µM); in experiment [5], 0.25 µg/mL (≈ 0.579 µM); in experiment [6], 0.13 µg/mL (≈ 0.301 µM).

Turning to `CC(C)N1CCN(c2cc3c(cc2F)c(=O)c(C(=O)O)cn3C2CC2)CC1`, the MIC in experiment [1] stood at 0.8 µg/mL (≈ 2.14 µM); in experiment [2] it was 0.2 µg/mL (≈ 0.536 µM); in experiment [3], 1.6 µg/mL (≈ 4.28 µM); in experiment [4], 0.1 µg/mL (≈ 0.268 µM); in experiment [5] it was 0.25 µg/mL (≈ 0.669 µM); in experiment [6], 0.25 µg/mL (≈ 0.669 µM).

As to `CCN1CCN(c2cc3c(cc2F)c(=O)c(C(=O)O)cn3CC)CC1`, the MIC in experiment [1] was 3.1 µg/mL (≈ 8.92 µM); in experiment [2], 0.2 µg/mL (≈ 0.576 µM); in experiment [3] it was 1.6 µg/mL (≈ 4.61 µM); in experiment [4], 0.1 µg/mL (≈ 0.288 µM); in experiment [5], 0.5 µg/mL (≈ 1.44 µM); in experiment [6] it was 0.25 µg/mL (≈ 0.72 µM).

With `CC1CN(c2cc3c(cc2F)c(=O)c(C(=O)O)cn3-c2ccc(F)cc2F)CCN1` (stereo not drawn) [TEMAFLOXACIN], the MIC stood at 0.4 µg/mL (≈ 0.958 µM) in experiment [1]; 0.4 µg/mL (≈ 0.958 µM) in experiment [2]; 0.8 µg/mL (≈ 1.92 µM) in experiment [3]; 0.1 µg/mL (≈ 0.24 µM) in experiment [4]; 0.5 µg/mL (≈ 1.2 µM) in experiment [5]; 0.13 µg/mL (≈ 0.311 µM) in experiment [6].

With `CCn1cc(C(=O)O)c(=O)c2cc(F)c(N3CCNCC3)cc21` [NORFLOXACIN], the MIC was above 3.1 µg/mL in experiment [1]; 3.1 µg/mL (≈ 9.71 µM) in experiment [2]; 0.8 µg/mL (≈ 2.51 µM) in experiment [3]; 0.1 µg/mL (≈ 0.313 µM) in experiment [4]; 2 µg/mL (≈ 6.26 µM) in experiment [5]; 0.5 µg/mL (≈ 1.57 µM) in experiment [6].
